Source: ChEMBL document CHEMBL1125811, “Potential antitumor agents. 63. Structure-activity relationships for side-chain analogues of the colon 38 active agent 9-oxo-9H-xanthene-4-acetic acid” (J Med Chem, 1991)

Assays:
[1] = test system: Mus musculus; assay: Optimal dose to achieve the level of activity cited in colon 38 tumors after intraperitoneal administration in mice.; format: functional
In short: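 BDF1 mice bearing s.c. colon 38 tumors (4-8 mm) given a single i.p. dose of sodium salt in water. Full dose profile run at 1.5-fold intervals. Tumors removed at 24 h for histological necrosis scoring. Optimal dose is the minimum dose in mg/kg reaching the cited activity level.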

[2] = organism: Mus musculus; assay: Ability to cause early haemorrhagic necrosis of colon 38 tumors in mice.; format: functional; design: concentration or dose not given beside the values
In short: (§1)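 Colon 38 fragments implanted s.c. in BDF1 mice and grown to 4-8 mm diameter. Single i.p. dose of sodium salt in water, escalated in 1.5-fold steps up to 750 mg/kg or the maximum nonlethal dose. Triplicate testing, groups of five mice. Tumors excised after 24 h, formalin-fixed, H&E-stained and scored histologically: ++ for 90-100% necrosis, + for 50-90%, - for consistently <50%.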

[3] = Range of dose (highest nontoxic to minimum effective) over which 50-90% necrosis was achieved in mice; design: unit not given here
In short: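 Single i.p. dose of sodium salt in water to BDF1 mice bearing s.c. colon 38 tumors. Doses escalated 1.5-fold. Tumor necrosis read histologically at 24 h. Range recorded from highest nontoxic to minimum effective dose giving 50-90% necrosis, only where activity occurred at more than one dose level.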

[4] = Relative measure of lipophilicity was determined by using 4'-(9-acridinylamino)-methanesulfonanilide as internal standard; format: physicochemical; conditions: octanol/water
In short: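 Rm determined by liquid-liquid chromatography, with AMSA as internal standard.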

[5] = organism: Mus musculus; assay: The compound was evaluated for its ability to cause early haemorrhagic necrosis of colon 38 tumors in mice; Value ranges from 50-90%; format: functional; in short: as §1

SMILES | Rm [4] | OD [1] [mg/kg] | Activity [2] [%] | Range [3] | Activity [5] [%]
Cc1cccc2c(=O)c3cccc([C@H](C)C(=O)O)c3oc12 |  | 65 | >90 |  | 
Cc1ccc2c(=O)c3cccc(CC(=O)O)c3oc2c1C [VADIMEZAN] | 0.49 | 30 | >90 | 30 | 
Cc1cccc2c(=O)c3cccc(C(C)C(=O)O)c3oc12 (configuration not stated) | 0.88 | 150 | >90 | 150 | 
CC(C(=O)O)c1cccc2c(=O)c3ccccc3oc12 (configuration not stated) | 0.85 | 500 | >90 | 500 | 
CN(C)CCOC(=O)Cc1cccc2c(=O)c3ccccc3oc12 | -0.24 | 330 |  |  | 90
CN(C)CCNC(=O)Cc1cccc2c(=O)c3ccccc3oc12 | -0.27 | 750 |  |  | 90
O=C(O)C(O)c1cccc2c(=O)c3ccccc3oc12 (configuration not stated) | 0.04 | 750 |  |  | 90
COC(C(=O)O)c1cccc2c(=O)c3ccccc3oc12 (configuration not stated) | 0.49 | 750 | <50 |  | 
O=C(O)C(F)c1cccc2c(=O)c3ccccc3oc12 (configuration not stated) | 0.75 | 750 | <50 |  | 
NC(C(=O)O)c1cccc2c(=O)c3ccccc3oc12 (configuration not stated) | -0.53 | 750 |  |  | 90
Cc1cccc2c(=O)c3cccc([C@@H](C)C(=O)O)c3oc12 |  | 220 | >90 | 220 | 
O=C(Cc1cccc2c(=O)c3ccccc3oc12)NS(=O)(=O)c1ccccc1 | 0.51 | 750 | <50 |  | 
O=C(O)COc1cccc2c(=O)c3ccccc3oc12 | 0.21 | 750 | <50 |  | 

More lines, main results first:

Rm [4] | SMILES | OD [1] [mg/kg] | Activity [2] [%] | Range [3] | Activity [5] [%]
-0.04 | CCOP(=O)(O)Cc1cccc2c(=O)c3ccccc3oc12 | 750 | <50 |  | 
0.49 | O=C(O)c1cccc2c(=O)c3ccccc3oc12 | 220 | <50 |  | 
0.64 | O=C(O)Cc1cccc2c(=O)c3ccccc3oc12 | 220 | >90 |  | 
-0.2 | N=C(N)SCc1cccc2c(=O)c3ccccc3oc12 | 220 | <50 |  | 
-0.59 | O=c1c2ccccc2oc2c(CS(=O)(=O)O)cccc12 | 330 | <50 |  | 
0.7 | O=C(O)CCc1cccc2c(=O)c3ccccc3oc12 | 500 |  |  | 90
-0.48 | O=c1c2ccccc2oc2c(CP(=O)(O)O)cccc12 | 750 | <50 |  | 
